HSP90 refold inh = HSP90 inhibitors, primary screen, cell lysate, luminescence. Rabbit reticulocyte lysate, luciferase refolding luminescence, 3 h. inhibition, % at 5.6 µM. hit rate 0.91% among 290,000. AID 1789, 2009;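 active = inhibition above the screen-wide mean plus 3 SD, computed separately per campaign, cut at about 16% in these data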;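 note: inhibitors lower the luminescence because luciferase stays unfolded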
HSF-1 act = HSF-1 activators, primary screen, NIH3T3-HGL cells, MG132 stress, luminescence, single point; activation, % at 9 µM; NIH3T3-HGL HSF-1 luciferase reporter, 8 h; 100% = twice DMSO control signal; hit rate 1.7% among 300,000; AID 504408, 2011;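 active = mean replicate activation of at least 50% with a set share of replicates each reaching 50%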
HCV core dimer = inhibitors of HCV core protein dimerization, primary screen, biochemical, TR-FRET, high-throughput. TR-FRET GST/Flag-core106 dimerization, 1536-well. inhibition, % at 5 µM. hit rate 0.33% among 300,000. AID 1899, 2009;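 active = inhibition above the mean of all tested compounds plus 3 SD, set per screening campaign, cut at about 45% in these data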
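test system = GST/Flag-tagged HCV core106 proteins | probe or stimulus = Eu donor and XL665 acceptor anti-tag antibodies | times = compound-protein-antibody incubation 4 h at 22.5 °C | signal = TR-FRET, excitation 340 nm, emission 617 and 671 nm | measure = percent inhibition of core106 dimerization signal | controls = wells lacking GST-core106 and wells with excess unlabelled core106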
DNA FID counter = compounds displacing fluorescent DNA intercalator, primary screen, artefact control for HCV NS3 helicase inhibitor project, biochemical, FID fluorescence. DNA fluorescent intercalator displacement. inhibition, % at 7.9 µM. hit rate 0.17% among 290,000. AID 1845, 2009; in the data active = inhibition above about 37%;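 note: higher means more ethidium bromide displaced from hairpin DNA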
HSF1 inhib = HSF1 inhibitors in luciferase reporter cells, primary screen, cell-based, NIH3T3, luminescence | activity change, negative = inhibition, % at 7.5 µM (by protocol) | AID 2098, 2009 | hit rate 0.77% among 300,000 | NIH3T3-HGL HSE-luciferase, MG132-induced, luminescence 8 h; stronger effect = lower value;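 active = more than half of replicate wells show activity change below -50%, luminescence cut by over half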;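 note: luciferase reports HSF-1 transcriptional activity via heat shock element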
NS3 helicase inh = inhibitors of HCV NS3 helicase, primary screen, biochemical, Cy5 molecular beacon fluorescence. Hepatitis C virus NS3 helicase. NS3 helicase DNA unwinding. inhibition, % at 10.9 µM. hit rate 0.56% among 290,000. AID 1800, 2009;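 active = inhibition above the mean of all tested compounds plus 3 SD, set per campaign, cut at about 35% in these data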
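Compound dosing – single dose, 10.9 µM nominal final, DMSO 0.8% final · System – NS3 helicase fragment of HCV · Buffer or medium – MOPS pH 6.5, MgCl2, DTT, Tween20, BSA · Signal – Cy5 beacon fluorescence read at start and 1 h · Also added – annealed dual-labelled DNA beacon duplex, ATP-started · Schedule – 1 h at 25 °C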
Hits are given with their value; n = inactive; x = not tested or not shown. Compounds with a hit are over-represented: about 3.9% of the library has one in this group of screens.

SMILES	HSP90 refold inh	HSF-1 act	HCV core dimer	DNA FID counter	HSF1 inhib	NS3 helicase inh
CCCCCC(=O)Nc1nc(C)c(-c2csc(Nc3ccc(Cl)cc3)n2)s1	n	n	n	n	n	n
Nc1nnc(-c2ccc(Cl)c([N+](=O)[O-])c2)s1	n	n	n	n	n	n
CCn1cc2nc(SCC(=O)Nc3ccc(F)cc3F)n(Cc3ccccc3)c(=O)c2n1	n	n	n	n	n	n
COc1ccccc1Nc1nc(NCCCN(C)C)nc(N)c1[N+](=O)[O-]	n	n	n	n	-73	n
Nc1nc(-c2ccc3ccccc3c2)cs1	n	67.3	n	n	n	n
O=C(CSc1ccc2nnc(CCNC(=O)c3ccccc3)n2n1)NCc1ccccc1	n	n	n	n	n	n
COc1ccccc1COCC(O)CNCC1(N2CCCCC2)CCCCC1 (centres undefined)	n	n	n	n	n	n
Cc1cc(NCCN2CCOCC2)c2ccc3ccccc3c2n1	n	n	n	47	n	n
CC1=NC(=O)C(N=Nc2cccc(C(=O)O)c2)N1c1ccccc1 (centres undefined)	17	n	n	n	n	n
Nc1nc(Nc2cccc(F)c2)nc(NCc2ccco2)c1[N+](=O)[O-]	n	54	n	n	n	n
CC(=O)SC(C[N+](=O)[O-])c1cn(C(C)=O)c2ccccc12 (centres undefined)	n	204	n	n	n	n
S=C(Nc1ccc2nsnc2c1)N1CCCCCC1	n	62	n	n	n	n
Cn1nnnc1Sc1ncnc2scc(-c3ccccc3)c12	n	n	65	n	n	n
CCOc1ccccc1/C=C/C(=O)c1ccc(Cl)cc1	n	69.2	n	n	n	n
COc1ccc(Cl)cc1NS(=O)(=O)c1c(C)nc2sccn2c1=O	n	n	n	n	n	n
C#CCOc1ccc(/C=C2/C(=O)ON=C2C)cc1Cl	n	n	n	n	n	n
CSc1ccccc1C(=O)Nc1ccc2c(c1)CCC2	n	n	n	n	n	n
Cc1ccc(NC(=O)c2cc3c(=O)oc4ccccc4c3s2)nc1	n	97	n	n	n	n
CC(C)(C)C(=O)N1CCC(O)(CS(=O)(=O)c2ccc(Cl)c(Cl)c2)CC1	n	n	n	n	n	n
CCc1nc2oc3ccccc3c(=O)c2cc1C(=O)OC	n	n	x	n	n	n
O=C(c1ccc(COc2ccc3c(c2)CCC3)o1)N1CCN(c2ccccc2)CC1	n	61.9	n	n	n	n
CN(C)S(=O)(=O)c1cc(NC(=O)CNCCN2CCOCC2)ccc1Cl	n	n	n	n	n	n
Cn1c(COc2ccc(Cl)cc2)nnc1SCc1ncc(-c2ccccc2)o1	n	n	n	n	n	n
Cc1cccc(Nc2cc(=O)[nH]c(=O)[nH]2)c1	n	n	n	n	n	n
CSCCC(NC(=O)c1ccccc1)C(=O)Nc1ccc(C)cc1 (centres undefined)	n	n	n	n	n	n
SMILES	HSP90 refold inh	HSF-1 act	HCV core dimer	DNA FID counter	HSF1 inhib	NS3 helicase inh
Cc1ccc(Nc2nc(NCCCN3CCOCC3)nc(N)c2[N+](=O)[O-])cc1C	n	n	n	n	n	n
CCc1nnc(NC(=O)C2=CCN(S(=O)(=O)c3ccc(F)cc3)CC2)s1	n	n	n	n	n	n
C=C(C)C(=O)Nc1ccc2c(c1)OCCOCCOCCO2	n	n	n	n	n	n
COc1ccc(-c2nc3ccccc3s2)cc1	18	x	x	n	x	n
O=C(NC(=S)N1CCc2ccccc21)c1ccccc1Br	n	57	n	n	n	n
CC(Nc1n[nH]c(=O)[nH]c1=O)C(=O)N/N=C/c1cccs1 (centres undefined)	n	n	n	n	n	n
CCOC(=O)c1c(N)sc2c(O)c(Br)ccc12	n	n	n	n	-94	n
CCC(c1nnnn1Cc1ccco1)N(Cc1cc2cc(C)cc(C)c2[nH]c1=O)CC1CCCO1 (centres undefined)	n	64	n	n	n	n
CSc1nc(NC(C)(C)C)nc(Oc2ccc(=O)[nH]n2)n1	n	51.7	n	n	n	n
